Experimental data as given in ChEMBL document CHEMBL1122501, “Potential antiatherosclerotic agents. 2. (Aralkylamino)- and (alkylamino) benzoic acid analogues of cetaben” (1983).

Assays:
Rattus norvegicus [1] = assay: In vivo triglyceride lowering activity dosed at 0.05 % of the diet; assay type: functional
Procedure, shortened: (§1)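 Male CFE or CD-1 Sprague-Dawley rats, 140-150 g; 8 per control group, 4 per test group. Compound mixed into ground chow (w/w) via MeOH-CHCl3 (1:3) solution, solvent evaporated; controls got solvent-treated chow. Fed ad libitum 5 days, food intake monitored, killed fed and bled. Serum sterols and triglycerides by adapted autoanalyzer methods; mean percent of control, Student's t test.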

Rattus norvegicus [2] = assay: In vivo Sterol lowering activity at dose as 0.025 % of the diet.; assay type: functional; procedure, shortened: as §1
Rattus norvegicus [3] = assay: In vivo Triglyceride lowering activity at dose as 0.025 % of the diet; assay type: functional; procedure, shortened: as §1
Rattus norvegicus [4] = assay: In vivo sterol lowering activity dosed at 0.10 % of the diet; assay type: functional; procedure, shortened: as §1
Rattus norvegicus [5] = assay: In vivo Sterol lowering activity at dose as 0.05 % of the diet.; assay type: functional; procedure, shortened: as §1
Rattus norvegicus [6] = assay: In vivo triglyceride lowering activity dosed at 0.10 % of the diet; assay type: functional; procedure, shortened: as §1
Rattus norvegicus [7] = assay: In vivo Triglyceride lowering activity at dose as 0.017 % of the diet.; assay type: functional; procedure, shortened: as §1
[8] = molecular target: T1, Sterol O-acyltransferase 1 (Rattus norvegicus) (UniProt O70536); assay: In vitro inhibitory activity against acyl coenzyme A:cholesterol acyltransferase (ACAT); design: concentration or dose not given beside the values; conditions: concentration not given here
T1 sequence (whole entry): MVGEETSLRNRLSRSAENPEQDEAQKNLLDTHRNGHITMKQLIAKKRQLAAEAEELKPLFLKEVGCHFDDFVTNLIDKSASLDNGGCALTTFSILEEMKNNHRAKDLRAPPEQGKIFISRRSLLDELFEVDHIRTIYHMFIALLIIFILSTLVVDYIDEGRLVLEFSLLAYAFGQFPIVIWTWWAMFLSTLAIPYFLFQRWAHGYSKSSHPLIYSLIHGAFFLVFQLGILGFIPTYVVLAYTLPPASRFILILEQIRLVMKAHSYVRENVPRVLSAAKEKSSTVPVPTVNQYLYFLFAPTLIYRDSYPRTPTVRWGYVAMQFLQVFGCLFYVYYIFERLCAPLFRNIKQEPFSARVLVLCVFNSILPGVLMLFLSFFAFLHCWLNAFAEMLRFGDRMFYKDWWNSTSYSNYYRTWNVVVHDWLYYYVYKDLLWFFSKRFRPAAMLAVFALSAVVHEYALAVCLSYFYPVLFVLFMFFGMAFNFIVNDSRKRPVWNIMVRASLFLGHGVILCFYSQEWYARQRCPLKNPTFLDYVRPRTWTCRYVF
Procedure, shortened: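 ACAT enzyme from rat adrenal homogenate in 0.2 M KH2PO4 buffer pH 7.4, 1000g 15 min 5 °C supernatant (microsomal fraction). Supernatant + BSA (50 mg/mL) + compound at final 5.2 μg/mL + buffer preincubated 10 min 37 °C; [14C]oleoyl-CoA (0.4 μCi) added, 30 min 37 °C. Lipids extracted, TLC; cholesteryl ester zone counted. Mean % inhibition vs no-compound control; Student's t test.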

Rattus norvegicus [9] = assay: In vivo Sterol lowering activity at dose as 0.10 % of the diet.; assay type: functional; procedure, shortened: as §1
Rattus norvegicus [10] = assay: In vivo triglyceride lowering activity, dosed at 0.10 % of the diet.; assay type: functional; procedure, shortened: as §1
Rattus norvegicus [11] = assay: In vivo Sterol lowering activity at dose as 0.017 % of the diet.; assay type: functional; procedure, shortened: as §1
Rattus norvegicus [12] = assay: In vivo Triglyceride lowering activity at dose as 0.05 % of the diet.; assay type: functional; procedure, shortened: as §1
Rattus norvegicus [13] = assay: In vivo Sterol lowering activity at dose as 0.05 % of the diet; assay type: functional; procedure, shortened: as §1
Rattus norvegicus [14] = assay: In vivo Sterol lowering activity at dose as 0.025 % of the diet; assay type: functional; procedure, shortened: as §1
Rattus norvegicus [15] = assay: In vivo Triglyceride lowering activity at dose as 0.025% of the diet; assay type: functional; procedure, shortened: as §1
Rattus norvegicus [16] = assay: In vivo triglyceride lowering activity, dosed at 0.03 % of the diet; assay type: functional; procedure, shortened: as §1

Compound | inhibition [8] [%] | Diet (Rattus norvegicus [1]) [%] | Diet (Rattus norvegicus [2]) [%] | Diet (Rattus norvegicus [3]) [%] | serum sterol, percent of control (Rattus norvegicus [4]) [%] | Diet (Rattus norvegicus [5]) [%] | serum triglycerides, percent of control (Rattus norvegicus [6]) [%] | Diet (Rattus norvegicus [7]) [%] | serum sterol, percent of control (Rattus norvegicus [9]) [%] | Diet (Rattus norvegicus [10]) [%] | Diet (Rattus norvegicus [11]) [%] | Diet (Rattus norvegicus [12]) [%] | Diet (Rattus norvegicus [9]) [%] | Diet (Rattus norvegicus [13]) [%] | Diet (Rattus norvegicus [14]) [%] | Diet (Rattus norvegicus [15]) [%] | serum triglycerides, percent of control (Rattus norvegicus [16]) [%]
CCOC(=O)c1ccc(NC/C=C/c2ccccc2)cc1 | – | 58 | 92 | 73 | 84 | 86 | 60 | – | – | – | – | – | – | – | – | – | –
O=C(O)c1ccc(NCCc2cccs2)cc1 | 5 | – | – | – | – | 81 | – | 121 | 88 | 103 | 74 | 97 | – | – | – | – | –
O=C(O)c1ccc(NCc2ccc(-c3ccccc3)cc2)cc1 | 7 | 70 | 98 | 61 | – | 98 | 42 | – | 90 | – | – | – | – | – | – | – | –
O=C(O)c1ccc(NCCCCc2cccs2)cc1 | 10 | – | – | – | – | 98 | – | 94 | 77 | 90 | 90 | 89 | – | – | – | – | –
CCOC(=O)c1ccc(NCCCCCCCc2ccccc2)cc1 | < 54 | <82 | – | – | 89 | – | <72 | – | – | – | – | – | – | 89 | 90 | <84 | –
O=C(O)c1ccc(NCCCCCCCCCCCc2ccccc2)cc1 | < 24 | <69 | – | – | <83 | – | <74 | – | – | – | – | – | – | <76 | 83 | <68 | –
O=C(O)c1ccc(NCCc2ccccc2)cc1 | 9 | – | 90 | 64 | 88 | 84 | 48 | – | – | – | – | 70 | – | – | – | – | –
O=C(O)c1ccc(NCCc2ccc(F)cc2)cc1 | 0 | 50 | 104 | 72 | – | 86 | 54 | – | 91 | – | – | – | – | – | – | – | –
COc1ccc(CNc2ccc(C(=O)O)cc2)cc1 | 5 | – | 91 | 69 | – | 95 | 60 | – | 94 | – | – | 76 | – | – | – | – | –
O=C(O)c1ccc(NCc2ccccc2)cc1 | 2 | 62 | – | – | 87 | – | 65 | 92 | – | – | 101 | – | – | 86 | – | – | –
CCOC(=O)c1ccc(NCCCc2ccccc2OC)cc1 | 64 | – | 96 | 61 | – | 107 | – | – | 107 | 74 | – | 66 | – | – | – | – | –
CCOC(=O)c1ccc(NCCCc2ccccc2)cc1 | 61 | 56 | 94 | 77 | 79 | – | 57 | – | – | – | – | – | – | 77 | – | – | –
CCOC(=O)c1ccc(NCCc2cccc3ccccc23)cc1 | 9 | – | – | – | – | 103 | 73 | 112 | 94 | – | 98 | 80 | – | – | – | – | –
O=C(O)c1ccc(NCCc2cccc3ccccc23)cc1 | – | 67 | – | – | – | 108 | 63 | 89 | 93 | – | 108 | – | – | – | – | – | –

Continued, in another order:

inhibition [8] [%] | Compound | Diet (Rattus norvegicus [1]) [%] | Diet (Rattus norvegicus [2]) [%] | Diet (Rattus norvegicus [3]) [%] | serum sterol, percent of control (Rattus norvegicus [4]) [%] | Diet (Rattus norvegicus [5]) [%] | serum triglycerides, percent of control (Rattus norvegicus [6]) [%] | Diet (Rattus norvegicus [7]) [%] | serum sterol, percent of control (Rattus norvegicus [9]) [%] | Diet (Rattus norvegicus [10]) [%] | Diet (Rattus norvegicus [11]) [%] | Diet (Rattus norvegicus [12]) [%] | Diet (Rattus norvegicus [9]) [%] | Diet (Rattus norvegicus [13]) [%] | Diet (Rattus norvegicus [14]) [%] | Diet (Rattus norvegicus [15]) [%] | serum triglycerides, percent of control (Rattus norvegicus [16]) [%]
16 | O=C(O)c1ccc(NCc2ccc(OCc3ccccc3)cc2)cc1 | 85 | 93 | – | – | 98 | 89 | 91 | 97 | – | – | – | – | – | – | – | –
45 | CCOC(=O)c1ccc(NCc2ccc(OCc3ccccc3)cc2)cc1 | 85 | – | – | 91 | 100 | – | 97 | – | 92 | 105 | – | – | – | – | – | –
50 | CCOC(=O)c1ccc(NCCCc2ccc(OCc3ccccc3)cc2)cc1 | 46 | 86 | 56 | – | 86 | 56 | – | – | – | – | – | 96 | – | – | – | –
2 | O=C(O)c1ccc(NCCCc2ccc(OCc3ccccc3)cc2)cc1 | 69 | 90 | 67 | – | 96 | 60 | – | 93 | – | – | – | – | – | – | – | –
18 | O=C(O)c1ccc(NCCc2ccc(OCc3ccccc3)cc2)cc1 | – | 100 | 70 | – | 103 | – | – | – | 84 | – | 81 | 86 | – | – | – | –
45 | CCOC(=O)c1ccc(NCc2ccccc2)cc1 | – | – | – | 86 | – | – | 97 | – | 78 | 108 | – | – | 90 | – | – | 88
49 | CCOC(=O)c1ccc(NCc2ccc(OC)cc2)cc1 | 62 | 95 | 73 | – | 92 | 48 | – | 94 | – | – | – | – | – | – | – | –
